From PMC3993921 (Inorganic Chemistry, 2014)
“Also recorded” adds a separate entry of the source.

What was measured:
[1] = system: unstimulated normal cells (resting lymphocytes, PBMC); test: Growth inhibition of normal cells: resting lymphocytes; type: cell-based; conditions: read-out: lymph (resting) IC50; resting human lymphocytes (PBMC), MTT, 3 d
Summary of the method: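 Human lymphocytes (PBMCs) from preservative-free heparinised peripheral blood, left unstimulated (no PHA-P), run like the HeLa MTT assay: 1 × 10^4 cells/well, test compound 0–100 μM, but exposure 3 d. Freshly prepared MTT (5 mg/mL) added for 4 h; absorbance at 570 nm (reference 630 nm). Triplicate; IC50 as 50% growth inhibition.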

[2] = system: human cervical epitheloid carcinoma (HeLa) cells; test: Growth inhibition of HeLa cells; type: cell-based; conditions: read-out: HeLa IC50, MTT after 7 d, triplicate
Summary of the method: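 Seeded at 1 × 10^4 cells/well, 1 h, then test compound 0–100 μM for 7 d. Freshly prepared MTT (5 mg/mL) added for 4 h, absorbance read at 570 nm (reference 630 nm). Triplicate, averaged; IC50 = 50% growth inhibition.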

stability in solution = type: physicochemical; conditions: in solution (dichloromethane for 4)
[3] = system: panel of 60 cancer cell lines; test: DTP; type: cell-based; conditions: for TGI range / TGI Δ: 60 cell lines (log scale)
COLO 205 = test: DTP 60-cell-line panel: COLO 205; type: cell-based; conditions: colon COLO205
A549/ATCC = test: DTP 60-cell-line panel: A549/ATCC; type: cell-based; conditions: nonsmall cell lung A549/ATCC, Tables 3, 4
KM12 = test: DTP 60-cell-line panel: KM12; type: cell-based; conditions: colon KM12; Table 3
RPMI-8226 = test: DTP 60-cell-line panel: RPMI-8226; type: cell-based; conditions: leukemia RPMI-8226, Tables 3, 4
RXF393 = test: DTP 60-cell-line panel: RXF393; type: cell-based; conditions: renal RXF393, Table 3
UACC-62 = test: DTP 60-cell-line panel: UACC-62; type: cell-based; conditions: melanoma UACC-62
OVCAR-3 = test: DTP 60-cell-line panel: OVCAR-3; type: cell-based; conditions: ovarian OVCAR-3, Table 3
leukemia SR cell line = test: DTP 60-cell-line panel: SR; type: cell-based
[4] = in vivo hollow fiber studies
IGROV ovarian cell line = conditions: cited from earlier work

Work on `S=C([S][Au][PH](c1ccccc1)(c1ccccc1)c1ccccc1)n1cccn1` [Compound 1, Pyrazolyl-1-dithiocarbamato-triphenylphosphinogold(I)] yielded an IC50 [1] of 9.05 ± 3.5 µM and an IC50 [2] of 2.56 ± 0.12 µM.

`Cc1cc(C)n(C(=S)[S][Au-][P+](c2ccccc2)(c2ccccc2)c2ccccc2)n1` [Compound 2, 3,5-dimethylpyrazolyl-1-dithiocarbamato-triphenylphosphinogold(I)] showed an IC50 [1] of 9.53 ± 3.18 µM and an IC50 [2] of 2.63 ± 0.1 µM.

`S=C([S][Au][PH](c1ccccc1)(c1ccccc1)c1ccccc1)n1ncc2ccccc21` [Compound 3, Indazolyl-1-dithiocarbamato-triphenylphosphinogold(I)] showed an IC50 [1] of 14 ± 10.5 µM and an IC50 [2] of 2.56 ± 0.17 µM.

With `S=C([S][Au][PH](CC[PH]([Au][S]C(=S)n1cccn1)(c1ccccc1)c1ccccc1)(c1ccccc1)c1ccccc1)n1cccn1` [Compound 4, Bis-(pyrazolyl-1-dithiocarbamato)-bis-(diphenylphosphino)ethane Dinuclear Gold(I)] the stability in solution (stability in solution) was “readily transforming to the Au18 cluster”.

Work on `S=C([S][Au][PH](CCC[PH]([Au][S]C(=S)n1cccn1)(c1ccccc1)c1ccccc1)(c1ccccc1)c1ccccc1)n1cccn1` [Compound 7, Bis(pyrazol-1-yldithiocarbamato)-bis-(diphenylphosphino)propane Dinuclear Gold(I)] yielded an IC50 [1] of 7.05 ± 2.02 µM and an IC50 [2] of 3.07 ± 0.48 µM.

In the case of `Cc1cc(C)n(C(=S)[S][Au-][P+](CCC[P+]([Au-][S]C(=S)n2nc(C)cc2C)(c2ccccc2)c2ccccc2)(c2ccccc2)c2ccccc2)n1` [Compound 8, Bis(3,5-dimethylpyrazol-1-yldithiocarbamato)-bis-(diphenylphosphino)propane Dinuclear Gold(I)], the IC50 [1] is reported as 6.13 ± 2.92 µM and the IC50 [2] is reported as 6.96 ± 0.51 µM.

In the case of `S=C([S][Au-][P+](CCC[P+]([Au-][S]C(=S)n1ncc2ccccc21)(c1ccccc1)c1ccccc1)(c1ccccc1)c1ccccc1)n1ncc2ccccc21` [Compound 9, Bis(indazol-1-yldithiocarbamato)-bis-(diphenylphosphino)propane Dinuclear Gold(I)], the IC50 [1] is reported as 18.5 ± 3.88 µM and the IC50 [2] is reported as 3.38 ± 0.3 µM.

In the case of `S=C([S][Au-][P+](CCCCCC[P+]([Au-][S]C(=S)n1cccn1)(c1ccccc1)c1ccccc1)(c1ccccc1)c1ccccc1)n1cccn1` [Compound 10, Dinuclear Bis(pyrazol-1-yldithiocarbamato)-bis-(diphenylphosphino)hexane Gold(I)], the TGI range [3] is reported as 2.28, the “TGI Δ” value [3] is reported as 1.92 and the IC50 [1] is reported as 18.9 ± 5.66 µM. The TGI (COLO 205; Table 3) was >100 µM, the GI50 (COLO 205; Tables 3, 4) was 0.31 µM and the CC50 (COLO 205; read-out: LC50, Tables 3, 4) was > 100 µM. For the same compound, the GI50 (A549/ATCC) was 0.38 µM, the TGI (A549/ATCC) was >100 µM and the CC50 (A549/ATCC; read-out: LC50) was > 100 µM. It also gave a GI50 (KM12) of 0.43 µM, a TGI (KM12) of 1.73 µM and a GI50 (RPMI-8226) of 0.19 µM. The TGI (RPMI-8226) was 0.53 µM, the CC50 (RPMI-8226; read-out: LC50) was > 100 µM and the CC50 (RXF393; read-out: LC50) was > 100 µM. The GI50 (RXF393) was 0.45 µM, the TGI (UACC-62; Table 3) was >100 µM and the GI50 (UACC-62; Tables 3, 4) was 0.38 µM. The CC50 (UACC-62; read-out: LC50, Tables 3, 4) was > 100 µM, the IC50 [2] was 0.51 ± 0.08 µM and the GI50 (OVCAR-3) was 0.7 µM. For the same compound, the TGI (OVCAR-3) was 14.20 µM, the CC50 (OVCAR-3; read-out: LC50) was > 100 µM and the GI50 (leukemia SR cell line; Tables 3, 4) was 0.19 µM. For the same compound, the TGI (leukemia SR cell line; Tables 3, 4) was 2.41 µM, the CC50 (leukemia SR cell line; read-out: LC50, Tables 3, 4) was > 100 µM and the activity in vivo [4] was “not so great”.

With `Cc1cc(C)n(C(=S)[S][Au][PH](CCCCCC[PH]([Au][S]C(=S)n2nc(C)cc2C)(c2ccccc2)c2ccccc2)(c2ccccc2)c2ccccc2)n1` [Compound 11, Dinuclear Bis(3,5-dimethylpyrazol-1-yldithiocarbamato)-bis-(diphenylphosphino)hexane Gold(I)] the TGI range [3] was 2.38, the “TGI Δ” value [3] was 1.87 and the “GI50 MG-MID” value ([3]; median over 60 cell lines (log scale)) was “–6.25”. For the same compound, the IC50 [1] was 18.2 ± 15.9 µM, the IC50 [2] was 0.14 ± 0.01 µM and the activity in vivo [4] was “could not be delivered to the targets; also recorded: not so great”.

Compound `S=C([S][Au-][P+](CCCCCC[P+]([Au-][S]C(=S)n1ncc2ccccc21)(c1ccccc1)c1ccccc1)(c1ccccc1)c1ccccc1)n1ncc2ccccc21` [Compound 12, Dinuclear Bis(indazol-1-yldithiocarbamato)-bis-(diphenylphosphino)hexane Gold(I)] has an IC50 [1] of 37.7 ± 12.6 µM and an IC50 [2] of 4.04 ± 0.49 µM.

In the case of `CCN(CC)C(=S)[S][Au][PH](CC)(CC)CC` [[(Et3P)Au(S2CNEt2)]], the ID50 (IGROV ovarian cell line) is listed as 0.012 µg/mL.

`N.N.[Cl][Pt][Cl]` [cis-platin, reference compound] gave an IC50 [2] of 0.45 ± 0.09 µM.
